The list is not random: actives were taken first. Their share in the collection is about 2.3%.
Pemphigus Ab inh = inhibitors of pemphigus antibody binding to human desmoglein-3 | P32926 | binding (percent of control), % at 10 µM | DSG3-coupled beads, scFv-anti-DSG3-GFP binding, flow cytometry; stronger effect = lower value | actives 0.48% (n = 310,000);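 active = binding more than 3 SD below its plate's average and above zero; inconclusive = below that plate limit but binding exactly zero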;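 also: hits lower antibody fragment binding to DSG3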
T cell modulator = T cell immune modulation candidate; actives 0.068% (n = 330,000); AID 2052; 2C CD8+ T cell-vesicle binding, flow cytometry; stronger effect = lower value; response (vesicle binding), % at 7 µM;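 active = response, share of CD8 T cells binding vesicles, and their 90th percentile fluorescence all below set limits, cut at about 80% in these data, passing the limit was not always enough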;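 also: values below 100% mean blocked vesicle binding to the CD8+ T cells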
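Assay system: 2C TCR transgenic mouse naive CD8+ T cells, MACS-purified | Read-out: CD8+ gate FL2 mean fluorescence as % of same-row positive control | Signal: High-throughput flow cytometry with anti-B7-1 and anti-CD8 staining | Timing: Binding step 1.5 h, 37 °C, antibody labelling 20 min, ice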
CHT block = human CHT choline transport inhibition. AID 488975. CHT-expressing cells, membrane potential dye, choline response; stronger effect = lower value. actives 0.86% (n = 310,000). B-score at 10 µM;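 active = B-score over 3 SD under the library average, and starting fluorescence ratio not unusually high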;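 also: choline stimulus applied at its EC90 after an EC20 pre-addition; B-score computed on integrated fluorescence ratio after choline addition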
Target sequence (Q9GZV3 whole entry, looked up): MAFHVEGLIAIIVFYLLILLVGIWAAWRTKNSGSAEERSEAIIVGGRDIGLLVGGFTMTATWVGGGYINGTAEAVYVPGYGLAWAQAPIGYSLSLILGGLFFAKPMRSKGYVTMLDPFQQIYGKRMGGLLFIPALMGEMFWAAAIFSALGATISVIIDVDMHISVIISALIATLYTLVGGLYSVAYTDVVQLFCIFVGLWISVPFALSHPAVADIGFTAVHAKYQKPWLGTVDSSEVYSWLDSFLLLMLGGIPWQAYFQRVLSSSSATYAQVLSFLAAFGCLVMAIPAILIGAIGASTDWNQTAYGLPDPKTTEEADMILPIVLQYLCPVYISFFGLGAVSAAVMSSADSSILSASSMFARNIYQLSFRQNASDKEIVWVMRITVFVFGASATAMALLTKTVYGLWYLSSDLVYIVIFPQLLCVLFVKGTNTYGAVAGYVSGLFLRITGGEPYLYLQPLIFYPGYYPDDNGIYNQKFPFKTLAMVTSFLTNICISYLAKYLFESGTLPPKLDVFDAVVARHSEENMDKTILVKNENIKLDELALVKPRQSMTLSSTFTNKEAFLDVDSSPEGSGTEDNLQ
CHT allo act = allosteric activators of human choline transporter CHT; Q9GZV3; actives 0.49% (n = 310,000); AID 488977; CHT-expressing cells, membrane potential dye, choline EC20; stronger effect = higher value; LV-AA mutant CHT in HEK293 cells; B-score at 10 µM;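 active = initial fluorescence not abnormally high and integrated response B-score, plate-corrected, over 3 SD above library mean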
p-CIP stab down = p/CIP protein destabilization | decrease of EGFP signal, % at 10 µM | F442A p/CIP-EGFP cells, EGFP fluorescence, 16 h | actives 0.01% (n = 290,000) | AID 1984 | Q05BA5;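 active = EGFP signal decrease of at least 30% at 10 µM or well 3 SD below plate mean, unless failing retest; inactive = the rest, including hits failing retest or dose response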
GPR7 antagonist = human neuropeptides B/W receptor 1 antagonism. actives 1.1% (n = 290,000). inhibition, % at 4.4 µM. AID 1861. GPR7-expressing cells, fluorescence antagonist assay; in the data active = inhibition above about 16%, passing the limit was not always enough;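 also: cells stimulated with the agonist NPW; 0% = agonist with vehicle and 100% = vehicle without agonist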
* = called active by the depositor; i = inactive; ? = inconclusive; · = not tested or not shown.

SMILES	Pemphigus Ab inh	T cell modulator	CHT block	CHT allo act	p-CIP stab down	GPR7 antagonist
Cc1cc(CSC(=N)N)c(CSC(=N)N)cc1C	106	246	i	12*	3	-4
Cc1csc(CN(C)C(=O)CC2C(=O)NCCN2Cc2ccccc2C)n1 (centres undefined)	99	·	·	·	·	·
Cc1ccc(-c2csc3nc(-c4ccncc4)[nH]c(=O)c23)cc1	103	618	i	i	-10	-13
CCn1c(SCC(=O)Nc2ccc(C(C)=O)cc2)nc2nc3c(cc2c1=O)COC(C)(C)C3	95*	257	i	i	1	-6
COC(=O)c1ccc(CNC(=O)Cn2cnnn2)cc1	81*	178	i	i	7	-6
CCOC(=O)C1(CCc2ccccc2)CCN(Cc2cccc3nccnc23)CC1	100	279	-12*	i	-8	3
CCn1c(CNc2cccc(Cl)c2)nnc1SCc1ccccc1	103	i	i	i	-12	19*
C[C@H]1CN([C@@H](C)CO)S(=O)(=O)c2ccc(Br)cc2O[C@@H]1CN(C)C(=O)CCN1CCCCC1	97	·	·	·	·	·
COc1cccc(NC(=O)CSc2nnc(-c3ccco3)c(-c3ccco3)n2)c1	·	184	-7.4*	i	-4	-1
CCOC(=O)CNC(=O)N1CCCC(C(=O)c2ccccc2SC)C1 (centres undefined)	101	298	i	i	6	1
CCOC(=O)/C(N=Nc1c(C)n(C)n(-c2ccccc2)c1=O)=C(\C)O	103	212	i	i	1	0
COc1ccccc1N(C(=O)c1ccco1)C(C(=O)NC1CCCC1)c1cccnc1 (centres undefined)	110	361	i	i	-6	-5
O=C(COC(=O)c1ccc2ncsc2c1)NCc1ccccc1Cl	105	129	·	·	·	·
O=C1CN(c2ccc(Cl)cc2)C(=O)CN1NC(=S)Nc1ccc(Cl)cc1	61*	439	i	i	-12	0
CC(C)OC(=O)CC(=O)CSc1nc2c(cc1C#N)CCCCC2	·	968	i	i	5	-2
COc1ccc(Cl)cc1NC(=O)CN1CCCC1	99	141	i	i	-25	-12
OC1(c2ccc(OC(F)F)cc2)CSC(=Nc2cccnc2)N1Cc1ccco1 (centres undefined)	105	·	·	·	-23	20*
COc1cccc(C(=O)c2ccccc2NC(C)=O)c1	104	·	·	·	·	·
CC1=C(C(=O)Nc2ccccc2)C(c2ccncc2)C(C#N)=C(SCC(=O)Nc2ccccc2)N1 (centres undefined)	109	343	i	i	3	-1
Cc1ccc(C(C)C)c(OCC(=O)NNC(=O)Nc2ccccc2)c1	·	140	i	i	·	·
Cc1ccc(C(=O)CNc2cccc([N+](=O)[O-])c2)cc1	105	256	i	i	0	-10
Cc1ccc(CS(=O)Cc2ccc(C(=O)N3CCN(c4cccc(C)c4C)CC3)o2)cc1 (centres undefined)	104	·	·	·	·	·
CCOc1ccc(/C(O)=C2/C(=O)C(=O)N(c3cc(C)on3)C2c2ccc(C(=O)OC)cc2)cc1 (centres undefined)	-31*	168	i	i	-1	9
CCN1/C(=C/c2ccc3ccccc3[n+]2CC)C=Cc2ccccc21	115	332	i	i	-60	53*
CC1(C)Cc2c(sc3c2C(=O)N(c2ccccc2)C2=NCCN23)CS1	113	436	i	i	3	3
SMILES	Pemphigus Ab inh	T cell modulator	CHT block	CHT allo act	p-CIP stab down	GPR7 antagonist
c1ccc(NN=C(c2ccccc2)c2cccs2)cc1	106	·	·	·	·	·
O=C(CCC(=O)N(CC(=O)NC1CCCC1)c1ccc(F)cc1)Nc1nccs1	48*	290	i	i	7	-9
O=C(/C(=C/c1ccc(Cl)cc1)c1nc2ccccc2[nH]1)c1cccs1	99	370	i	i	-7	25*
Cc1ccc(CC(=O)Nc2cccc([N+](=O)[O-])c2)cc1	89	132	i	i	-4	19*
CCn1nc(C(=O)NCCc2ccc3c(c2)OCCO3)c2ccccc2c1=O	95	47*	·	·	·	·
Cc1ccc(C(C)C)c(OCc2nn(CC(=O)c3ccc(Cl)cc3)c3[n+]2CCCCC3)c1	117	254	i	i	5	38*
Cc1ccc(C(=O)NCC(C)(C)N2CCOCC2)s1	96	343	i	i	-2	4
O=C1/C(=C\c2cccc([N+](=O)[O-])c2O)SC(=S)N1Cc1ccccc1	105	0	-8.4*	i	-19	20
CN(C)S(=O)(=O)c1ccc(C(=O)OCC(=O)c2ccc(OC(F)F)cc2OC(F)F)cc1	107	269	i	i	3	18*
Cc1[nH]c(=O)n(C(C)C)c(=O)c1Br	94	·	·	·	·	·
O=C(C[n+]1ccccc1)c1ccc(Cl)cc1	98	262	i	i	7	17
COc1ccccc1/C=C/C(=O)OC(C)CN1CCCCC1 (centres undefined)	89*	0	i	i	-5	-7
CCC(C)(C(=O)NC1CCCC1)N(C(=O)CNC(C)=O)c1ccccc1 (centres undefined)	96	211	i	i	10	19*
N#Cc1ccc(NC(=O)COC(=O)c2cccc(S(=O)(=O)N3CCCC3)c2)cc1	104	·	·	·	·	·
CCn1cc(C(=O)O)c(=O)c2cc(F)c(N3CCN(C)CC3)cc21	99	164	i	6.4*	-9	-11
Cc1ccc(Nc2nc(NCc3ccco3)c3ccccc3n2)cc1	·	262	i	i	-8	34*
CC(C)(C)C1CCC(C(=O)Nc2ccccc2)CC1 (centres undefined)	66*	694	i	i	-6	-2
N#CC(=C1C=C(Br)C(=NO)C=C1Cl)c1cccc2ccccc12	99	·	·	·	·	·
O=C(O)C1Nc2c(O)cccc2C2C=CCC12 (centres undefined)	83*	257	i	i	5	7
CC1CCCN(C(=O)c2cccc(S(=O)(=O)NCc3ccccc3)c2)C1 (centres undefined)	101	·	·	·	·	·
O=C(Nc1cccc(C(F)(F)F)c1)Oc1ccc(Cl)c2cccnc12	119	84	i	i	9	32*
CCCc1cc(=O)[nH]c(SCC(=O)N2CCN(S(=O)(=O)c3ccc4ccccc4c3)CC2)n1	-2.3*	183	i	i	-1	-6
CS(=O)(=O)N1CCc2cc(S(=O)(=O)Nc3ccc4c(c3)OCCO4)ccc21	100	434	i	i	-6	-5
c1ccc(CSc2nnc(-c3cccnc3)o2)cc1	103	121	i	i	-3	-2
COc1ccc(C(=O)Nc2cccnc2Sc2ccc(Cl)cc2)cc1	80*	298	i	i	0	-12

Source: PubChem BioAssay (several laboratories)
